According to article PMC8978659 (RSC Advances, 2021):

System: RAW264.7 cells
Assay: Cytotoxicity test, CCK-8
Type: cell-based
Conditions: 10 μM, 48 h, CCK-8, OD 450 nm, duplicate independent experiments
Summary of the method: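 RAW264.7 cells seeded at 1 × 10^5 per mL and exposed for 48 h to test compound at 0, 1.25, 2.5, 5 and 10 μM. CCK-8 reagent added, then 4 h at 37 °C protected from light. Absorbance read at 450 nm. Survival rate = OD of treated / OD of blank control; cytotoxic effect = 1 − survival rate.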

SMILES: NCC1CC(=S)N2CC3CCCN4CCCC(C34)C2C1 (stereo not shown) [M19, 13-Aminomethyl-15-thiomatrine]
- cell viability inhibition: about 20%
